The values below come from ChEMBL document CHEMBL4732146, “Nitric oxide-donating and reactive oxygen species-responsive prochelators based on 8-hydroxyquinoline as anticancer agents” (Eur J Med Chem, 2021).

Data set [1] relates to SW1990. As to the kind of experiment: Induction of apoptosis in human SW1990 cells assessed as decrease in Bcl-2 expression at 8 to 12 uM measured after 24 hrs by Western blot analysis. Format: functional, cell-based. As to conditions: dose 8-12 µM. Summed up: (§1)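 SW1990 cells seeded 5 × 10⁵ per well and grown 24 h at 37 °C, then treated 24 h. Lysates quantified by BCA, resolved by SDS-PAGE and transferred to nitrocellulose. Blocked in 5% milk, probed overnight at 4 °C for cleaved caspase-3, cleaved caspase-9, Bax and Bcl-2, then HRP secondary 2 h. ECL detection.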
For orientation: In western blotting, separated proteins are transferred to a membrane and probed.

For data set [2], the system named is PANC-1. As to the kind of experiment: Cytotoxicity against human PANC-1 cells assessed as reduction in cell viability measured after 48 hrs by MTT assay. Format: functional, cell-based. As to conditions: PANC-1, 48 h. Summed up: (§2)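 Cells seeded 6 × 10⁴ per well, cultured 24 h at 37 °C under 5% CO₂, then exposed to compound for 48 h, with or without 50 µM CuCl₂ or FeCl₃ co-incubation. MTT added for 4 h at 37 °C, formazan dissolved in DMSO, A490 read. IC50 reported as mean (SD), n = 3.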
On the technique in general: Tetrazolium assays rely on reduction of a dye to a coloured formazan, in cell work by metabolically active cells.

Data set [3] concerns SW1990. Kind of data set: Induction of apoptosis in human SW1990 cells at 12 uM measured after 24 hrs in presence of NO scavenger Carboxyl-PTIO by Annexin V-FITC/propidium iodide staining based flow cytometry. Type of data set: functional, cell-based. Summed up: (§3)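 SW1990 cells seeded 5 × 10⁵ per well and grown 24 h, then treated 24 h at 8 or 12 µM. Optional 1 h pretreatment with 20 mM NAC or 50 µM carboxyl-PTIO before 12 µM treatment. Cells stained with annexin V-FITC 15 min and PI 5 min at room temperature in the dark, then analysed by flow cytometry. Mean ± SD, n = 3.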

Data set [4] in a line: Cytotoxicity against human RWPE2 cells assessed as reduction in cell viability measured after 48 hrs by MTT assay. As to conditions: RWPE2, 48 h. Type of data set: cell-based. Summed up:
as §2

Data set [5] can be described thus: Drug metabolism in human SW1990 cells assessed as nitric oxide release by measuring increase in 3-nitrotyrosine-containing cytochrome-c expression at 8 to 12 uM measured after 24 hrs by Western blot analysis. Format: ADME, cell-based. As to conditions: sw1990, 24 h. In short, it runs like this:
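SW1990 cells treated 24 h, or pretreated 1 h with carboxyl-PTIO (50 µM) before 24 h treatment. Mitochondrial proteins extracted and lysed (30 µg/lane), run on SDS-PAGE, blotted to PVDF and probed with anti-3-nitrotyrosine antibody. Mean ± SD, n = 3.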

A short description of data set [6]: Metal chelating activity assessed as compound-Cu2+ complex formation by measuring change in wavelength at 50 uM measured after 40 mins in presence of H2O2 by UV spectrophotometric method. In short, it runs like this: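 Compound at 50 µM final in PBS (10 mM, pH 7.4) with 50 µM CuCl₂ and H₂O₂ (500 µM, 10 eq.). UV spectrum tracked over 40 min at room temperature, following peaks at 240, 382 and 210 nm.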

Data set [7] can be described thus: Metal chelating activity assessed as compound-Cu2+ complex formation by measuring intracellular HO level in human SW1990 cells at 10 uM measured after 1 hr in presence of CuCl2 and HO radical scavenger tempol by HO probe based confocal laser scanning microscopic analysis. Type of data set: cell-based. Summed up: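 SW1990 cells at 80% confluence were loaded with 20 µM HO· probe at 37 °C for 30 min and rinsed. They then received 50 µM CuCl₂, followed by 10 µM compound for 1 h. For the scavenger arm, 1 mM tempol was given for 30 min before CuCl₂. CLSM imaging at λex 570 / λem 650 nm gave mean intensity; n = 3.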

Data set [8] is described as follows: Stability of compound in pH 7.4 PBS buffer assessed as parent compound remaining measured after 24 hrs by RP-HPLC analysis. As to conditions: read-out: Stabilty. Type of data set: physicochemical. Summed up: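 Compound (1 µM) stirred at 37 °C either in PBS (pH 5.0, 7.4 or 10.0) containing 5% DMSO or in DMEM with 10% FBS. Aliquots were analysed by RP-HPLC (0.1% TFA water/methanol gradient, 256 nm) for remaining intact compound, up to 24 h.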

A short description of data set [9]: Prodrug activation in ClO- at 100 uM measured after 1 hr by RP-HPLC analysis. In short, it runs like this: (§4)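 Compound (100 µM) incubated at 37 °C for 1 h with one of: ROS species (1 mM), NO solution (1 mM), GSH (200 µM), CuCl₂ (10 µM) or FeCl₃ (10 µM). Percent decomposed was determined by RP-HPLC (ODS column, 0.1% TFA water/methanol gradient, 1 mL/min, 256 nm).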

Data set [10] can be described thus: Metal chelating activity assessed as compound-Cu2+ complex stoichiometry ratio of […] after 1 hr by Job's plot analysis.
The test system of data set [11] is PANC-1. Kind of data set: Cytotoxicity against human PANC-1 cells assessed as reduction in cell viability measured after 48 hrs in presence of CuCl2 by MTT assay. Type of data set: functional, cell-based. As to conditions: PANC-1, 48 h. In short, it runs like this: as §2
The test system of data set [12] is SW1990. As to the kind of experiment: Cytotoxicity against human SW1990 cells assessed as reduction in cell viability measured after 48 hrs in presence of 10 to 50 uM Cu2+ by MTT assay. Type of data set: functional, cell-based. As to conditions: dose 10-50 µM.
Data set [13] deals with SW1990. Kind of data set: Cell cycle arrest in human SW1990 cells assessed as increase in accumulation at G1-phase at 12 uM measured after 24 hrs by propidium iodide staining based flow cytometry. Format: functional. Summed up:
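SW1990 cells seeded 5 × 10⁵ per well, grown 24 h, then treated 24 h. Washed in ice-cold PBS, fixed ≥24 h in ice-cold 70% alcohol, RNase A treated, PI-stained 30 min at 4 °C in the dark. DNA content read by flow cytometry to give cycle distribution. Mean ± SD, n = 3.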

Data set [14] in a line: Stability of compound in presence of Cu2+ at 100 uM measured after 1 hr by RP-HPLC analysis. Type of data set: physicochemical. In short, it runs like this: as §4
The subject of data set [15] is SW1990. Kind of data set: Cytotoxicity against human SW1990 cells assessed as reduction in cell viability measured after 48 hrs in presence of CuCl2 by MTT assay. Type of data set: functional, cell-based. As to conditions: SW1990, 48 h. In short, it runs like this: as §2
Data set [16] concerns SW1990. As to the kind of experiment: Induction of apoptosis in human SW1990 cells assessed as increase in cleaved caspase-3 expression at 8 to 12 uM measured after 24 hrs by Western blot analysis. Type of data set: functional, cell-based. As to conditions: dose 8-12 µM. In short, it runs like this:
as §1

Data set [17] relates to SW1990. As to the kind of experiment: Cytotoxicity against human SW1990 cells assessed as reduction in cell viability measured after 48 hrs by MTT assay. Format: functional, cell-based. As to conditions: SW1990, 48 h. Summed up: as §2
Data set [18] in a line: Metal chelating activity assessed as compound-Cu2+ complex formation at 50 uM measured after 40 mins in absence of H2O2 by UV spectrophotometric method. Summed up: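 Stock in DMSO diluted into PBS (10 mM, pH 7.4) to a final 50 µM, with 50 µM CuCl₂ added and no H₂O₂. UV spectrum recorded over 40 min at room temperature.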
Data set [19] is described as follows: Cytotoxicity against human H6C7 cells assessed as reduction in cell viability measured after 48 hrs by MTT assay. Type of data set: cell-based. As to conditions: H6C7, 48 h. In short, it runs like this: as §2
Data set [20] in a line: Prodrug activation in peroxynitrite ONOO- assessed as drug decomposition at 100 uM measured after 1 hr by RP-HPLC analysis. Summed up: as §4
Data set [21] in a line: Prodrug activation in OH at 100 uM measured after 1 hr by RP-HPLC analysis. Summed up:
as §4

For data set [22], the system named is SW1990. As to the kind of experiment: Induction of apoptosis in human SW1990 cells at 8 to 12 uM measured after 24 hrs by Annexin V-FITC/propidium iodide staining based flow cytometry. Format: functional, cell-based. As to conditions: dose 8-12 µM. Summed up:
as §3
On the technique in general: A flow cytometer gives signals particle by particle.

pIC50: −log10 of the molar value. Activity calls are given as the source filed them. The calls are words filed in the database; no cut-off is given here.

In general, pIC50 refers to −log10 of the IC50, conventionally taken in molar units. As for `O=C(NCCCOc1no[n+]([O-])c1S(=O)(=O)c1ccccc1)c1ccc2cccc(OCc3ccc(B(O)O)cc3)c2n1`, the outcome in the data set with SW1990 [1], in the data set with SW1990 [13], in the data set with SW1990 [16] and in the data set with SW1990 [22] was Active. Also, the pIC50 was 4.98 in the data set on PANC-1 [2]; 4.45 in data set [4]; 5.77 with PANC-1 [11]; 5.92 in the data set on SW1990 [15]; 5.05 in the data set with SW1990 [17]; under 4.30 in data set [19]. Besides, the outcome (with SW1990 [3]; in data set [7]; in data set [18]) was inactive. The Drug metabolism entry in [5] is given as “Metabolite_Detected”; in [9] it was “Metabolite_Notdetected”; in data set [21] it was “Metabolite_Notdetected”. The Activity in data set [6] was 210 nm; with SW1990 [12] it was “Dose-dependent effect”. The remaining at 24 h in data set [8] is over 80%. Moreover, the Ratio in data set [10] was determined as 0.64. Besides, the Stabilty entry in data set [14] is given as “Stable”. In data set [20], the Drug degradation came out at 20.8%.
